The text below walks through data of article PMC3136873 (Archives of biochemistry and biophysics, 2011).

The target of data set [1] is T1, ALAS/ALAS (single chain dimeric ALAS) (Mus musculus, UniProt P08680).
T1 sequence (P08680 50-587): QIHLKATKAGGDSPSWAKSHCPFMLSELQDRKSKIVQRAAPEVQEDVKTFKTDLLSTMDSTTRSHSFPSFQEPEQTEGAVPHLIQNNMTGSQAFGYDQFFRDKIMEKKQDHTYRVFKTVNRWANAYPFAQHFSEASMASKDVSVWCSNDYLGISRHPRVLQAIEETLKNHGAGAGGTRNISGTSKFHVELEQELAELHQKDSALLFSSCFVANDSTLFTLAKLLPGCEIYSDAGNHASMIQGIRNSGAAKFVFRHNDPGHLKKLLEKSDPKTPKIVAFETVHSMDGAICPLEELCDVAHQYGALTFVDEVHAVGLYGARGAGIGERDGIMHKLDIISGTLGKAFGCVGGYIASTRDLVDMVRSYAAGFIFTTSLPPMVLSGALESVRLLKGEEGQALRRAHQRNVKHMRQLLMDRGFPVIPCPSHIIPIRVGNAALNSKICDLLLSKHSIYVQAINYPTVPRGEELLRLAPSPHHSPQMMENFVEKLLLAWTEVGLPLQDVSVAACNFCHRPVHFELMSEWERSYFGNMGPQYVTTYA
The experiment in a line: dissociation constant for ALA binding.

In data set [2] the test system is ALAS/AONS. The experiment in a line: continuous coupled spectrophotometric assay. To be noted: read-out: KmSCoA; ALAS site; co-substrate glycine; 30 °C. It counts as biochemical, Mus musculus; Escherichia coli. Summed up: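 ALAS/AONS chimera was expressed in E. coli DH5α and purified by 20–40% ammonium sulfate fractionation, Ultrogel ACA-44 gel filtration and Q-Sepharose (100–150 mM KCl gradient). Its concentration was taken on a 96 kD subunit basis. ALAS-site activity was read continuously by spectrophotometry at 30 °C, varying one substrate with the other held constant. Km came from Michaelis-Menten nonlinear regression.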

Data set [3] concerns the molecule itself. As to the kind of experiment: SEC. In general terms: In gel filtration, larger molecules generally elute earlier.

By Kd is commonly meant the free concentration of one partner at which half of the binding sites on the other are occupied at equilibrium, for simple one-to-one binding. The stoichiometry N is a count of units in the complex or per binding partner.

The molecule `NCC(=O)CCC(=O)O` [ALA, 5-aminolevulinate] had a Kd in data set [1] of 1460 ± 10 nM. As for `CC(C)(COP(=O)(O)OP(=O)(O)OC[C@H]1O[C@@H](n2cnc3c(N)ncnc32)[C@H](O)[C@@H]1OP(=O)(O)O)[C@@H](O)C(=O)NCCC(=O)NCCSC(=O)CCC(=O)O` [SCoA, succinyl-CoA], the Km in data set [2] was determined as 1.5 ± 0.2 µM.

B1: ALAS/AONS chimera (single-chain chimera of murine erythroid 5-aminolevulinate synthase and E. coli 8-amino-7-oxononanoate synthase) (enzyme, murine | E. coli)
chain: QIHLKATKAGGDSPSWAKSHCPFMLSELQDRKSKIVQRAAPEVQEDVKTFKTDLLSTMDSTTRSHSFPSFQEPEQTEGAVPHLIQNNMTGSQAFGYDQFFRDKIMEKKQDHTYRVFKTVNRWANAYPFAQHFSEASMASKDVSVWCSNDYLGISRHPRVLQAIEETLKNHGAGAGGTRNISGTSKFHVELEQELAELHQKDSALLFSSCFVANDSTLFTLAKLLPGCEIYSDAGNHASMIQGIRNSGAAKFVFRHNDPGHLKKLLEKSDPKTPKIVAFETVHSMDGAICPLEELCDVAHQYGALTFVDEVHAVGLYGARGAGIGERDGIMHKLDIISGTLGKAFGCVGGYIASTRDLVDMVRSYAAGFIFTTSLPPMVLSGALESVRLLKGEEGQALRRAHQRNVKHMRQLLMDRGFPVIPCPSHIIPIRVGNAALNSKICDLLLSKHSIYVQAINYPTVPRGEELLRLAPSPHHSPQMMENFVEKLLLAWTEVGLPLQDVSVAACNFCHRPVHFELMSEWERSYFGNMGPQYVTTYAELMSWQEKINAALDARRAADALRRRYPVAQGAGRWLVADDRQYLNFSSNDYLGLSHHPQIIRAWQQGAEQFGIGSGGSGHVSGYSVVHQALEEELAEWLGYSRALLFISGFAANQAVIAAMMAKEDRIAADRLSHASLLEAASLSPSQLRRFAHNDVTHLARLLASPCPGQQMVVTEGVFSMDGDSAPLAEIQQVTQQHNGWLMVDDAHGTGVIGEQGRGSCWLQKVKPELLVVTFGKGFGVSGAAVLCSSTVADYLLQFARHLIYSTSMPPAQAQALRASLAVIRSDEGDARREKLAALITRFRAGVQDLPFTLADSCSAIQPLIVGDNSRALQLAEKLRQQGCWVTAIRPPTVPAGTARLRLTLTAAHEMQDIDRLLEVLHGNG
Turning to B1, in data set [3], the “stoichiometry N” value stood at 2.
